Test [1] deals with A549. The test is described as follows: Cytotoxicity against human A549 cells after 3 days by MTT assay. Type of test: functional, cell-based. As to conditions: A549, 72 h. Summed up: (§1)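 MTT read-out: formazan dissolved in DMSO, absorbance at 570 nm, compound-free wells as blanks. Survival expressed as percentage of untreated control wells.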
Background: Formazan colour is commonly taken as a measure of viable cells.

Test [2] has as its system MDA-MB-435. The test is described as follows: Cytotoxicity against human MDA-MB-435 cells after 3 days by MTT assay. Type of test: functional, cell-based. The conditions noted are these: MDA-MB-435, 72 h. The gist of the method:
as §1

For test [3], the system named is LoVo. The test is described as follows: Cytotoxicity against human LoVo cells after 3 days by MTT assay. Type of test: functional, cell-based. As to conditions: 72 h. Summed up:
as §1

Test [4] addresses T1, Topoisomerase I (Bos taurus) (UniProt Q2HPH0).
T1 sequence (whole entry): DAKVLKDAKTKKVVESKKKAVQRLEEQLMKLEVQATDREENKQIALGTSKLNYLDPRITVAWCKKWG
The test is described as follows: Inhibition of calf thymus DNA topoisomerase 1-mediated pBR322 DNA cleavage. The gist of the method: (§2)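 Calf thymus Topo I with supercoiled pBR322 DNA in Topo I buffer with 0.1% BSA, 20 uL reactions. Reactions stopped with loading buffer (EDTA, glycerol, xylene cyanol FF, bromophenol blue). Products resolved on 0.8% agarose in TAE, 40 min at 120 V. Gel stained with ethidium bromide at room temperature and imaged under UV.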

Test [5] deals with T1, Topoisomerase I (Bos taurus). The test is described as follows: Inhibition of calf thymus DNA topoisomerase 1-mediated pBR322 DNA cleavage at 1 uM. Summed up: as §2

Calls of active or inactive are those of the source. The rule behind the calls is not given here.

With `CC[C@]1(O)CC(=O)OCc2c1cc1n(c2=O)Cc2c-1nc1cccc(/N=C/c3ccccc3C)c1c2C`, the IC50 in test [1] is 3290 nM; in test [2], 3.9 nM; in test [3] it was 1380 nM. Moreover, the outcome in test [4] was Active.
Regarding `CC[C@]1(O)CC(=O)OCc2c1cc1n(c2=O)Cc2c-1nc1cccc(/N=C/c3cccc(C)c3)c1c2C`, the IC50 in test [1] came out at 2920 nM; in test [2] it was 16 nM; in test [3] it was 2600 nM.
The matching figures for `CC[C@]1(O)CC(=O)OCc2c1cc1n(c2=O)Cc2c-1nc1cccc(/N=C/c3ccc(Cl)cc3)c1c2C`: 2550 nM, 11 nM and 1610 nM.
For the compound `CC[C@]1(O)CC(=O)OCc2c1cc1n(c2=O)Cc2c-1nc1cccc(/N=C/c3ccc(C)cc3)c1c2C`, the IC50 in test [1] was determined as 2840 nM; in test [2], 9.1 nM; in test [3], 910 nM. In addition, the result in test [4] was Active.
On to `CC[C@]1(O)CC(=O)OCc2c1cc1n(c2=O)Cc2c-1nc1cccc(/N=C/c3ccc(C(C)(C)C)cc3)c1c2C`, for which the half-maximal inhibitory concentration (IC50) in test [1] was determined as 4560 nM; in test [2] it was 270 nM; in test [3], 4260 nM.
`CC[C@]1(O)CC(=O)OCc2c1cc1n(c2=O)Cc2c-1nc1cccc(/N=C/c3ccccc3OC)c1c2C`: the IC50 came to 2280 nM in test [1], 2.2 nM in test [2] and 1930 nM in test [3]. Further, the outcome in test [4] was Active.
As for `CC[C@]1(O)CC(=O)OCc2c1cc1n(c2=O)Cc2c-1nc1cccc(/N=C/c3ccc(C)cc3C)c1c2C`, the concentration for half-maximal inhibition (IC50) in test [1] was found to be 2390 nM; in test [2] it was 720 nM; in test [3], 8620 nM.
For the compound `CC[C@]1(O)CC(=O)OCc2c1cc1n(c2=O)Cc2c-1nc1cccc(/N=C/c3ccc(N(C)C)cc3)c1c2C`, the concentration for half-maximal inhibition (IC50) in test [1] amounted to 3010 nM; in test [2], 9.8 nM; in test [3], 3390 nM.
The matching figures for `CC[C@]1(O)CC(=O)OCc2c1cc1n(c2=O)Cc2c-1nc1cccc(NC(C)=O)c1c2C`: 151000 nM, 4320 nM and 190000 nM.
As for `CC[C@]1(O)CC(=O)OCc2c1cc1n(c2=O)Cc2c-1nc1cccc(/N=C/c3cc(C)cc(C)c3)c1c2C`, the IC50 in test [1] turned out to be 5580 nM; in test [2] it was 1180 nM; in test [3] it was 5960 nM.
As for `CC[C@@]1(O)C(=O)OCc2c1cc1n(c2=O)Cc2cc3c(CN(C)C)c(O)ccc3nc2-1` [TOPOTECAN], the results for the half-maximal inhibitory concentration (IC50) in test [1], in test [2] and in test [3] were 1090 nM, 79 nM and 1210 nM, respectively.
The matching figures for `CC[C@]1(O)CC(=O)OCc2c1cc1n(c2=O)Cc2c-1nc1cccc(/N=C/c3ccc(Br)cc3)c1c2C`: 1870 nM, 18 nM and 5800 nM.
On the same counts, the results for `CC[C@]1(O)CC(=O)OCc2c1cc1n(c2=O)Cc2c-1nc1cccc(/N=C/c3cccc([N+](=O)[O-])c3)c1c2C` are 5440 nM, 14 nM and 1070 nM.
Turning to `CC[C@]1(O)CC(=O)OCc2c1cc1n(c2=O)Cc2c-1nc1cccc(/N=C/c3ccc(Cl)cc3Cl)c1c2C`, the IC50 came out at 3600 nM in test [1], 360 nM in test [2] and 4190 nM in test [3].
As to `CC[C@]1(O)CC(=O)OCc2c1cc1n(c2=O)Cc2c-1nc1cccc(N)c1c2C`, the IC50 in test [1] turned out to be 3550 nM; in test [2] it was 110 nM; in test [3] it was 10300 nM. Further, the outcome in test [4] was Active. Further, the outcome in test [5] was inactive.

What is called IC50 is the concentration that inhibits the measured activity by half. High values mean weaker potency in that assay, low ones greater potency in that assay.
